The list is not random: actives were taken first. Their share in the collection is about 1.5%.
PLK1 PBD inh – Plk1 (human) PBD binding inhibition; P53350; Plk1 PBD phosphopeptide binding, fluorescence polarization; inhibition, %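 (tested at about 20 µM)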; 0.13% of 97,000 active; AID 693; in the data active means inhibition above about 34%, passing the limit was not always enough
Target sequence (P53350 whole entry, looked up): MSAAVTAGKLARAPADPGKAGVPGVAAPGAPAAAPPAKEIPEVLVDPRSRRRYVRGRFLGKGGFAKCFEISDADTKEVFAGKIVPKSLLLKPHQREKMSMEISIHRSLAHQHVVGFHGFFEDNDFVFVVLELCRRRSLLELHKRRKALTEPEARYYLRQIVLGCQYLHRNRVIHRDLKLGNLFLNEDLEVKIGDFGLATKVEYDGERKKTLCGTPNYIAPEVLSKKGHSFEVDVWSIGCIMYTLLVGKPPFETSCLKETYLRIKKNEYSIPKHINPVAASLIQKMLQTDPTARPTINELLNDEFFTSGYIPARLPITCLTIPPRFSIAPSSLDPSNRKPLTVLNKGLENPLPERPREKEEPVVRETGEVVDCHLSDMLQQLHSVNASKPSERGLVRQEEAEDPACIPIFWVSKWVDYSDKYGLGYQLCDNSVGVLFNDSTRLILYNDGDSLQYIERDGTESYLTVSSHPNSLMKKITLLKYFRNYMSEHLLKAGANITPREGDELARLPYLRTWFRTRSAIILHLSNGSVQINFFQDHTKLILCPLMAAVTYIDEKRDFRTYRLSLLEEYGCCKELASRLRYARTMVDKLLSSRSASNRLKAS
AP complement – orthogonal test for alternative complement pathway inhibitors. Human serum alternative complement pathway, LPS-coated ELISA, C3 deposition; tested in compound mixtures. inhibition, % at 5 µM. 0.08% of 62,000 active. AID 1235;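 active means inhibition above 30% in each of the two pooled mixtures holding the compound, so the lower value exceeds 30%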;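 further: 0% = serum in Mg-EGTA without compound and 100% = EDTA serum blank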
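Assay system: human serum alternative complement pathway, C3 deposition on LPS-coated wells; Dosing: 5 µM per compound in ten-compound mixtures; Detection: Anti-C3 ELISA, OD 450 nm; Buffer or medium: Mg2+-EGTA GVB++ buffer containing human serum at 1:15 dilution; Timing: 1 h at 37 °C; Replication: two different pools per compound.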
PTK2B oligo ant – Pyk2 (human) oligomerization antagonism; Q293 cells, Pyk2 FERM NanoBiT luminescence; active compounds read low; z-score (the deposit names both 25 µM and 10 µM); 0.83% of 99,000 active; AID 1347419;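 active means Z-score of -3 or lower, scaled per plate to the spread of control and sample wells; inactive means z-score above -3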;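 further: negative z-score means lost luminescence so less FERM oligomerization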
HEK293 NFkB inh – lowers PMA/ionomycin-induced NF-kB signal in HEK293 cells | HEK-293 NF-kB luciferase reporter, luminescence | inhibition, % at 3 µM | 0.21% of 62,000 active | AID 465;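 active means inhibition above the mean of all tested compounds plus 3 SD, cut at about 40% in these data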;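 further: 0% = stimulated DMSO wells and 100% = 10 µM reference inhibitor 5653914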
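Material: HEK-293 cells with stable firefly luciferase reporter driven by four HIV NF-kB elements / Also added: PMA plus ionomycin mix as NF-kB-activating stimulus / Compound dosing: 3 µM once, 0.30% DMSO / Times: 1 h pretreatment, 16 h stimulation, 37 °C / Signal: luminescence / Evaluation: per-plate % inhibition versus controls / Benchmarks: DMSO and 10 µM reference inhibitor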
HePTP inhibitor – inhibitors of human HePTP phosphatase. inhibition, % at 20 µM. P35236. recombinant HePTP phosphatase activity, OD absorbance. 0.64% of 110,000 active; in the data active means inhibition above about 50%;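 further: plate controls were vehicle for no effect and reference inhibitor for full effect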
PLK1 inh – blocks human PLK1 kinase activity; recombinant PLK1 kinase, TR-FRET peptide phosphorylation; inhibition, % at 10 µM; P53350; 0.53% of 97,000 active; AID 619;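 active means inhibition of 50% or more in the single-concentration screen; inactive means inhibition below 50%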;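 further: 0% = DMSO max control and 100% = H-89 dihydrochloride min control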
Active calls of the source: *; · = no result shown.

SMILES	PLK1 PBD inh	AP complement	PTK2B oligo ant	HEK293 NFkB inh	HePTP inhibitor	PLK1 inh
COc1cc(/C=C2\C(=O)N(c3cccc(C(=O)O)c3)N=C2C)ccc1O	·	·	·	·	23.8	·
COc1ccc(N2CCN(c3nc(NCCc4ccc(OC)c(OC)c4)nc(OC)n3)CC2)cc1	-11.6	9.5	-3.07*	-4.6	14.0	-9.8
Cc1cc(NC(=O)c2ccc(-c3ccc(Cl)cc3)o2)ccc1NC(=O)c1ccco1	·	·	·	·	60.8*	·
Cc1ccc(C2=NN(C(=N)SC3CC(=O)N(c4ccccc4F)C3=O)C(c3ccc(Br)cc3)C2)cc1 (centres undefined)	·	·	·	·	2.9	·
CCCC(CCC)C(=O)Nc1ccc2c(c1)N(C(=O)CN1CCOCC1)c1ccccc1CC2	·	·	·	·	-0.7	·
Cc1cc(C)c2c(c1)=C(c1sc(N)nc1O)C(=O)N=2	·	·	·	·	69.2*	·
O=C1NN(c2ccccc2)C(=O)/C1=C/c1cccn1-c1ccc([N+](=O)[O-])cc1	·	·	·	·	102.8*	·
CCn1c2ccccc2c2nnc(SCCCn3c(=O)[nH]c4ccccc43)nc21	11.3	4.6	-3.47*	11.9	2.8	-9.1
CCOc1ccc(OCC)c(N=c2oc3c(C)ncc(CO)c3cc2C(N)=O)c1	-20.4	83.6*	0.55	16.4	2.8	-3.9
CCN(CC)CCn1c2ccccc2c2cnc(N)c(C#N)c21	-19.5	·	-0.46	·	·	52.0*
c1ccc(CCn2nnnc2C(c2cccnc2)N2CCN(c3ccccc3)CC2)cc1 (centres undefined)	0.6	-3.4	-2.03	20.1	-0.1	-4.5
CCc1cc(=O)oc2c(C)c(OCC(=O)N3CCCc4ccccc43)ccc12	-21.6	·	-4.58*	·	·	6.4
CCOC(=O)c1ccc(N2NC(=O)/C(=C/c3cc(OC)c(O)c(OC)c3)C2=O)cc1	·	·	·	·	89.0*	·
Cc1cc([N+](=O)[O-])ccc1-c1ccc(C(=O)Nc2ccc(Cl)cn2)o1	·	·	·	·	9.0	·
Cc1ccc(C(=O)Nc2nc(-c3cccc4ccccc34)cs2)o1	·	·	·	·	11.2	·
CC(C)(C)C1CCc2c(sc(NC(=O)c3ccccc3)c2C(N)=O)C1 (centres undefined)	·	·	·	·	1.3	·
C/C(=N\NC(=O)c1ccc(Cl)cc1)c1ccc(Br)s1	67.4*	·	-0.11	·	·	-6.8
Cn1c2c(c3cc(C4CCCCC4)ccc31)CCCC2=O	·	·	·	·	-7.8	·
Cc1oc(-c2ccccc2Cl)nc1CSCC(=O)NC1CCCC1	-25.9	·	0.06	·	·	-16.1
CCOc1ccc2nc(SCC(=O)Nc3ccc4c(c3)OCCO4)[nH]c2c1	-5.9	·	-2.61	·	·	-10.8
CC(C)(C)C1CCc2c(sc(NC(=O)C3CC4CCC3C4)c2C(N)=O)C1 (centres undefined)	·	·	·	·	97.4*	·
CCCc1c(C)nc2ccc(OC)cc2c1Cl	·	·	·	·	-15.6	·
O=C(Nc1ccccc1C(=O)O)c1ccc2c(c1)C(=O)N(C1CCCCC1)C2=O	·	·	·	·	100.8*	·
O=S(=O)(c1ccc(NC(=S)Nc2ccccc2)cc1)N1CCCCCC1	·	·	·	·	-13.5	·
Cc1ccc(NC(=O)c2cc3c(s2)CCC3)cc1S(=O)(=O)N1CCOCC1	-25.7	·	-3.25*	·	·	-8.6
SMILES	PLK1 PBD inh	AP complement	PTK2B oligo ant	HEK293 NFkB inh	HePTP inhibitor	PLK1 inh
Cc1cc(OCCc2c(C)n[nH]c2C)ccc1Cl	·	·	·	·	5.2	·
CCOC(=O)Nc1nc(-c2ccccc2)c(C(=O)c2ccc(Cl)cc2)s1	14.6	·	-3.4*	·	·	-20.2
CC(C)(C)C1CCc2c(sc(NC(=O)C3CCCCC3C(=O)O)c2C(N)=O)C1 (centres undefined)	·	·	·	·	6.2	·
CCCCNCCOc1cccc(Cl)c1Cl	·	·	·	·	7.5	·
Cc1ccccc1NC(=O)c1ccc(C)c(S(=O)(=O)Nc2cccc([N+](=O)[O-])c2)c1	·	·	·	·	10.5	·
CCc1cc2c(=O)c(-c3ccc4c(c3)OCCO4)coc2cc1OC(=O)c1ccco1	12.1	0.5	-3.53*	16.3	-1.7	-12.9
CC(C)c1nnc(NC(=O)c2cccs2)s1	-11.8	5.1	·	-41.2	1.9	66.7*
Cc1nnc(NC(=O)CSc2nc3c(c(=O)n2C)SC(C)C3)s1 (centres undefined)	13.2	6.4	·	9.3	9.0	-6.4
Cc1cc(NC(=O)c2ccc(-c3ccc(Br)cc3)o2)ccc1NC(=O)c1ccco1	·	·	·	·	-1.7	·
O=C(Nc1ccc2c(c1)C(=O)N(CC1CCCO1)C2=O)c1cccc(Br)c1 (centres undefined)	-16.5	·	-3.15*	·	·	0.1
CCc1cccc(C)c1NC(=O)CN1C(=O)c2ccccc2S1(=O)=O	-9.8	13.8	·	13.5	-4.7	69.0*
CCN1CCN(CC(=O)NC2CCCC2)C(=O)C1=O	-22.0	-1.7	·	11.8	-15.3	67.6*
CCN(CC)CCCn1c(C)cc2c(c1=O)C(c1cc(OC)c(OC)cc1OC)C(C#N)=C(N)O2 (centres undefined)	18.9	-22.8	-1.39	19.0	-6.3	-7.1
CCOC(=O)c1c(C)sc(Sc2ccc(Cl)cc2[N+](=O)[O-])c1OC	-2.8	·	-2.79	·	102.0*	-1.6
CCOC(=O)c1cnc2ccc(OCC)cc2c1N1CCN(c2ccccc2)CC1	0.6	·	-2.07	·	·	-4.7
CN(C)c1cccc(C(=O)Nc2ccc(F)c(Cl)c2)c1	·	·	·	·	11.6	·
COc1ccc(NC(=O)c2ccccc2O)c(OC)c1	-11.9	·	-0.6	·	·	-3.0
O=C(Nc1ccc(I)cc1Cl)c1cccc([N+](=O)[O-])c1	·	·	·	·	-8.5	·
CCNC(=O)CC1S/C(=N\N=C(/C)c2ccc([N+](=O)[O-])cc2)NC1=O (centres undefined)	·	·	·	·	4.1	·
CN(C(=S)Nc1ccccc1)c1ccccc1	·	·	·	·	102.5*	·
CCOC(=O)C(=CNc1ccc([N+](=O)[O-])cc1)C(=O)OCC	·	·	·	·	8.7	·
C=CCn1c(=O)/c(=C/c2ccc(O)cc2)s/c1=C(/C#N)c1nnc2n1CCCCC2	-171.3	7.1	-3.07*	16.1	14.0	-12.6
CCOC(=O)C1CCCN(c2c(Nc3cccc(C)c3)c(=O)c2=O)C1 (centres undefined)	-5.4	7.0	·	11.7	3.9	60.6*
CCCC(c1nnnn1CC1CCCO1)N1CCN(c2nc3ccccc3s2)CC1 (centres undefined)	-13.6	·	-2.41	·	·	-10.0
Cc1cc(C)c2c(=O)[nH]c(SCC(=O)Nc3ccccc3)nc2n1	4.8	-8.4	-0.55	13.1	-2.6	52.3*
SMILES	PLK1 PBD inh	AP complement	PTK2B oligo ant	HEK293 NFkB inh	HePTP inhibitor	PLK1 inh
COC(=O)c1ccc(C)c(NC(=O)CN2C(=O)c3ccccc3S2(=O)=O)c1	-6.8	·	-0.79	9.5	·	-12.7
Cc1cc(C)c2c(=O)[nH]c(SCC(=O)Nc3ccc(N(C)C)cc3)nc2n1	24.4	·	0.34	·	·	40.4
Cc1ccc2nc(-c3ccccc3)cn2c1	-6.9	19.1	-0.04	70.8*	8.3	-4.4
C=CCN1C(=O)/C(=C\c2ccc(C(=O)OC)cc2)C(C(=O)OC)=C1C	·	·	·	·	0.4	·
O=C(Nc1cccc(Cl)c1Cl)c1ccccc1	·	·	·	·	-4.0	·
N=c1n(CCN2CCCCC2)c2ccccc2n1CC(O)c1ccc(Cl)c(Cl)c1 (centres undefined)	-12.8	·	0.83	·	·	62.7*
Cn1c(SCC(=O)N2CCN(c3ccccc3)CC2)nnc1-c1c[nH]c2ccccc12	15.1	33.2	·	10.9	1.4	67.0*
CN1CCN(C2CC(=O)N(c3ccc(Cl)c(Cl)c3)C2=O)CC1 (centres undefined)	·	·	·	·	-2.5	·
CCOC(=O)c1c(C)sc(Sc2ccccc2[N+](=O)[O-])c1OC(C)=O	·	·	·	·	-12.2	·
CCc1cc2c(=O)c(-c3nc4ccccc4[nH]3)coc2cc1OC(=O)N1CCOCC1	2.1	6.7	-2.65	·	10.8	2.4
Cc1cc(C)nc(NN2C(=O)/C(=C/c3cccc(Br)c3)SC2=S)n1	·	·	·	·	7.1	·
